In ChEMBL document CHEMBL1155387, “Substituted fused bicyclic pyrrolizinones as potent, orally bioavailable hNK1 antagonists” (Bioorg Med Chem Lett, 2010):
Where “and” joins values, the source holds several entries; their conditions need not be identical. Equal entries are not always repeated.

Legend:
[1] = target: T1, Substance-P receptor (Homo sapiens, UniProt P25103); assay: Displacement of [125I]substance P from human NK1 receptor expressed in CHO cells in the presence of 50 percent human serum; type: cell-based
T1 sequence (P25103 whole entry): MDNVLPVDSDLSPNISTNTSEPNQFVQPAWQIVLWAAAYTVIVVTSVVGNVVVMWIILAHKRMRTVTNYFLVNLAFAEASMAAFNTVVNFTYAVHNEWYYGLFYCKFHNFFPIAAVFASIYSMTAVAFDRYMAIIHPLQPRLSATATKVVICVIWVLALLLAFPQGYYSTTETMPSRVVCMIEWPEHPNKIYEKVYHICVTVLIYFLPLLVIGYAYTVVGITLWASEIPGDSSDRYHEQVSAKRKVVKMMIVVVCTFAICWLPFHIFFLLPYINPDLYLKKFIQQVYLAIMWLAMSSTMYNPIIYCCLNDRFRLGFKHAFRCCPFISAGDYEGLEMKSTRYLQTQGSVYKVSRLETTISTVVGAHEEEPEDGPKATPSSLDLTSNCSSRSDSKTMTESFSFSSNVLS

[2] = tested on: Gerbillinae; assay: Inhibition of GR-73632-induced foot tapping in gerbils at 1 mg/kg, iv after 1 hr; type: functional
How it was run: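 Gerbils given 1 mg/kg iv; GR73632-induced foot tapping challenged 1 h after dosing; inhibition of tapping scored.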

[3] = target: T1, Substance-P receptor; assay: Displacement of [125I]substance P from human NK1 receptor expressed in CHO cells; type: cell-based
How it was run: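 Competition binding: [125I]-labelled substance P displaced from cloned human NK1 receptor expressed in CHO cells; IC50 reported as mean of n = 3.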

[4] = Inhibition of sodium channel
How it was run: (§1)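 Ion-channel binding assay; IC50 values calculated for sodium channel and for calcium channel (diltiazem site).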

[5] = target: T1, Substance-P receptor; assay: Antagonist activity at human NK1 receptor expressed in CHO cells assessed as inhibition of substance P-induced inositol phosphate generation at 100 nM; type: functional, cell-based
[6] = Displacement of diltiazem […] from calcium channel; how it was run: as §1
[7] = tested on: Gerbillinae; assay: Inhibition of GR-73632-induced foot tapping in gerbils at 3 mg/kg, iv after 24 hrs; type: functional; settings: for inhibition in vivo at 3 mg/kg: Gerbillinae, iv, 24 h
How it was run: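 Gerbils dosed iv at 3 mg/kg; foot tapping induced by NK1 agonist GR73632 evaluated 24 h post-dose; percent inhibition of the tapping response.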

[8] = tested on: Gerbillinae; assay: Inhibition of GR-73632-induced foot tapping in gerbils at 1 mg/kg, iv after 0.1 hrs; type: functional
[9] = target: Cytochrome P450 2C9 (Homo sapiens, UniProt P11712); assay: Inhibition of CYP2C9; type: ADME
Cytochrome P450 2C9, sequence (P11712 whole entry): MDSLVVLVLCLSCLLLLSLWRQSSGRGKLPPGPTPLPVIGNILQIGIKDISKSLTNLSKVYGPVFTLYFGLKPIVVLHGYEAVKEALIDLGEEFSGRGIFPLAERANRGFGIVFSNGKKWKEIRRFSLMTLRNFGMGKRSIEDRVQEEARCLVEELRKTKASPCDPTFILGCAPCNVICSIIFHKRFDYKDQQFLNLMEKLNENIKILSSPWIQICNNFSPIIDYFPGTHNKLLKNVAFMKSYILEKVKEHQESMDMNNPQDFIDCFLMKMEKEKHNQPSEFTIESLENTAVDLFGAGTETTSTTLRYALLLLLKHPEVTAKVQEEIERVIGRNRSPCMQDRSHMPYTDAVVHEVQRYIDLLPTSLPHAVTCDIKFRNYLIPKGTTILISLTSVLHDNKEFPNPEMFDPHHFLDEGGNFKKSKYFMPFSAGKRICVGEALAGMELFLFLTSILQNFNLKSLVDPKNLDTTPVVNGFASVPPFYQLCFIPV

[10] = Potency (IC50) in iv dosed gerbil after 1 hr; settings: gerbillinae, plasma
[11] = Volume of distribution in rat; type: ADME, organism-based; settings: in vivo
[12] = Stability in rhesus monkey microsomes assessed as compound remaining after 60 mins; type: ADME, Macaca mulatta, Microsome; settings: read-out: Stability
[13] = Volume of distribution in rhesus monkey; type: ADME, organism-based, Macaca mulatta; settings: in vivo
[14] = Half life in rhesus monkey; type: ADME, organism-based, Macaca mulatta; settings: in vivo
[15] = Plasma clearance in dog; type: ADME, organism-based, Canis lupus familiaris
[16] = Oral bioavailability in dog; type: ADME, organism-based, Canis lupus familiaris; settings: in vivo
[17] = Plasma clearance in rhesus monkey; type: ADME, organism-based, Macaca mulatta
[18] = Half life in dog; type: ADME, organism-based, Canis lupus familiaris; settings: in vivo
[19] = Stability in rat microsomes assessed as compound remaining after 60 mins; type: ADME, Microsome; settings: read-out: Stability
[20] = Oral bioavailability in rat; type: ADME, organism-based; settings: in vivo
[21] = Potency (IC50) in iv dosed gerbil brain after 1 hr; settings: gerbillinae
[22] = tested on: Gerbillinae; assay: Inhibition of GR-73632-induced foot taping in iv dosed gerbils after 24 hrs; type: functional; settings: read-out: ID50 (the source's name)
[23] = Ratio of drug level in brain to plasma in rat at 1 mg/kg, iv after 4 hrs; type: ADME, organism-based; design: dose 1 mg/kg, route intravenous; settings: brain and plasma
[24] = Induction of CYP3A4 expression in human LS180 cells relative to rifampin; type: ADME, cell-based
How it was run: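 Human LS180 cells treated with test compound at 10 µM. CYP3A4 induction is expressed as fold induction.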

[25] = target: Cytochrome P450 3A4 (Homo sapiens, UniProt P08684); assay: Inhibition of CYP3A4; type: ADME
Cytochrome P450 3A4, sequence (P08684 whole entry): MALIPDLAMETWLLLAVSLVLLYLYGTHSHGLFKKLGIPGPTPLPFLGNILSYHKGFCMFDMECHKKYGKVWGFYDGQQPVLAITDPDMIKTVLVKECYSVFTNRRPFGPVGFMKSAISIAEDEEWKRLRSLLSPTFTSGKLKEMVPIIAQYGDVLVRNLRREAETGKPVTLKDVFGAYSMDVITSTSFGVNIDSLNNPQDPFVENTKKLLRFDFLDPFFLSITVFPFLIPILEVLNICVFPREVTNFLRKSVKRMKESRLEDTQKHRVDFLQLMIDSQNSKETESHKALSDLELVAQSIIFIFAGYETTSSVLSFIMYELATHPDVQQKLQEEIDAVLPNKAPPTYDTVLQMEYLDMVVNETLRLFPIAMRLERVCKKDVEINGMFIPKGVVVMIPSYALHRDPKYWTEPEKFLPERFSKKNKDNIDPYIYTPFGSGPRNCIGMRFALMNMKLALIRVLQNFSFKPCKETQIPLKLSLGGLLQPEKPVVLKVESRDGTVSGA

[26] = Stability in dog microsomes assessed as compound remaining after 60 mins; type: ADME, Canis lupus familiaris, Microsome; settings: read-out: Stability
[27] = Half life in rat; type: ADME, organism-based; settings: in vivo
[28] = target: T2, PXR (nuclear receptor subfamily 1 group I member 2) (Homo sapiens, UniProt O75469); assay: inhibition of human PXR at 10 uM
T2 sequence (O75469 whole entry): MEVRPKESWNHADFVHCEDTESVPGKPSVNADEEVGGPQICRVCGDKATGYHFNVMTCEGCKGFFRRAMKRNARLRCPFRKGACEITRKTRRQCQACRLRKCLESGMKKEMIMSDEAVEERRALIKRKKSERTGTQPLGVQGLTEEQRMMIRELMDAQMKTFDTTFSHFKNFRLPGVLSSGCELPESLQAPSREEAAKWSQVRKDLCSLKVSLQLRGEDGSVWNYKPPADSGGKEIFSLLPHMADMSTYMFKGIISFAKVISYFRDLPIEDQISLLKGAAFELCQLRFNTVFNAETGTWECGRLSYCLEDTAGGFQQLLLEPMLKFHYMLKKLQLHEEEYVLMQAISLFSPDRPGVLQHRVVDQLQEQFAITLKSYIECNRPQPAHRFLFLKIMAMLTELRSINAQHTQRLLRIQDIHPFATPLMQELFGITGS

[29] = target: Cytochrome P450 2D6 (Homo sapiens, UniProt P10635); assay: Inhibition of CYP2D6; type: ADME
Cytochrome P450 2D6, sequence (P10635 whole entry): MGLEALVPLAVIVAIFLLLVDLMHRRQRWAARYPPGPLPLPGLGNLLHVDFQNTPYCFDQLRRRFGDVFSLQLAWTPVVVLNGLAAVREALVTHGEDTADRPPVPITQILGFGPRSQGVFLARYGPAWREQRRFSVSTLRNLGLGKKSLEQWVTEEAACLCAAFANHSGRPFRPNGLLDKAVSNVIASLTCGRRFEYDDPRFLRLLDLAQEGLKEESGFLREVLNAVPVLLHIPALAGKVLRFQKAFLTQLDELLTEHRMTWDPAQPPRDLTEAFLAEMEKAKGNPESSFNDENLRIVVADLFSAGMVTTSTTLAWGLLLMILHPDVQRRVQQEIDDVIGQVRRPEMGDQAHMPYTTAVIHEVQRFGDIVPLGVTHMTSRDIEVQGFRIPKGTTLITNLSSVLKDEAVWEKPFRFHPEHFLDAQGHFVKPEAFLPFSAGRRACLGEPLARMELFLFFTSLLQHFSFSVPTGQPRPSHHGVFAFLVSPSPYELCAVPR

[30] = tested on: Gerbillinae; assay: Inhibition of GR-73632-induced foot taping in iv dosed gerbils after 1 hr; type: functional; settings: read-out: ID50 (the source's name)
[31] = Volume of distribution in dog; type: ADME, organism-based, Canis lupus familiaris; settings: in vivo
[32] = Oral bioavailability in rhesus monkey; type: ADME, organism-based, Macaca mulatta; settings: in vivo
[33] = Plasma clearance in rat; type: ADME, organism-based
[34] = Stability in human microsomes assessed as compound remaining after 60 mins; type: ADME, Microsome; settings: read-out: Stability

| IC50 [1] | IC50 [3] | IC50 [4] | inhibition of substance P-induced inositol phosphate generation [5] | IC50 [6] | Vd [11] | remaining at 1 h [12] | remaining at 1 h [19] | bioavailability [20] | Kp at 4 h [23] | remaining at 1 h [26] | half-life [27] | clearance [33] | remaining at 1 h [34] | Structure (SMILES) | inhibition in vivo at 1 mg/kg [2] | inhibition in vivo at 3 mg/kg [7] | inhibition in vivo at 1 mg/kg [8] | ED50 [22] | ED50 [30] | further results |
| --- | --- | --- | --- | --- | --- | --- | --- | --- | --- | --- | --- | --- | --- | --- | --- | --- | --- | --- | --- | --- |
| 1.4 nM | 0.13 nM | 2410 nM | 40% | 301 nM |  |  |  |  |  |  |  |  |  | C[C@@H](O[C@H]1CN2C(=O)C(NCc3nn[nH]c3CN(C)C)C[C@H]2[C@@H]1c1ccc(F)cc1)c1cc(C(F)(F)F)cc(C(F)(F)F)c1 (some centres not stated) | 88% |  |  |  |  |  |
| 43.1 nM | 0.3 nM |  | 91% |  |  |  |  |  |  |  |  |  |  | CC(=O)N1C[C@H](O[C@H](C)c2cc(C(F)(F)F)cc(C(F)(F)F)c2)[C@@H](c2ccc(F)cc2)[C@@H]1CO |  | 0% | 49% |  |  |  |
| 0.83 nM | 0.07 nM | 7820 nM | 52% | > 10000 nM |  |  |  |  |  |  |  |  |  | C[C@@H](O[C@H]1CN2C(=O)CC(n3cnnc3)[C@H]2[C@@H]1c1ccc(F)cc1)c1cc(C(F)(F)F)cc(C(F)(F)F)c1 (some centres not stated) | 0% |  |  |  |  |  |
| 2.2 nM |  |  | 67% |  |  |  |  |  |  |  |  |  |  | C[C@@H](O[C@H]1CN2C(=O)CC[C@H]2[C@@H]1c1ccc(F)cc1)c1cc(C(F)(F)F)cc(C(F)(F)F)c1 | 100% | 100% | 100% |  |  |  |
| 0.91 nM | 0.08 nM | 4360 nM and 2600 nM |  | 9400 nM and 2600 nM | 4.2 L/kg | 23% | 60% | 93% | 1 | 73% | 13 h | 5.1 mL/min/kg | 54% | C[C@@H](O[C@H]1CN2C(=O)C(O)C[C@H]2[C@@H]1c1ccc(F)cc1)c1cc(C(F)(F)F)cc(C(F)(F)F)c1 (stereo in doubt; 2b) |  |  |  | 0.016 mg/kg | 0.02 mg/kg | inhibition (INH) ([7]; 3 mg/kg): 100%; INH [9]: > 100 µM; IC50 at 1 h [10]: 8.4 nM; Vd [13]: 2.6 L/kg; half-life [14]: 80.4 h; clearance [15]: 0.8 mL/min/kg; bioavailability [16]: 98%; clearance [17]: 1 mL/min/kg; half-life [18]: 128 h; IC50 at 1 h [21]: 3.8 nM; Ratio [24]: 13; INH [25]: > 100 µM; inhibition at 10 µM [28]: 31%; INH [29]: 62.2 µM; Vd [31]: 2.8 L/kg; bioavailability [32]: 68% |
| 0.6 nM | 0.09 nM | 7720 nM |  | 1880 nM | 5.9 L/kg | 91% | 85% | 78% | 1.4 | 89% | 7.7 h | 8.9 mL/min/kg | 66% | C[C@@H](O[C@H]1CN2C(=O)CC(N)[C@H]2[C@@H]1c1ccc(F)cc1)c1cc(C(F)(F)F)cc(C(F)(F)F)c1 (stereo in doubt; 15a) |  | 100% |  | 0.92 mg/kg | 0.88 mg/kg | Activity [9]: 45 µM; Activity [25]: > 100 µM; Activity [29]: 66 µM |
